PHOSPHO1 inh – inhibitors of human PHOSPHO1 phosphatase. recombinant PHOSPHO1, absorbance phosphatase assay. 290,000 compounds, 1.1% hits. inhibition, % at 13.3 µM. Q8TCT1; in the data active = inhibition above about 60%
PfGluPho inh – PfG6PD (Plasmodium falciparum) enzyme inhibition. 350,000 compounds, 0.78% hits. PfGluPho enzyme, NADPH resazurin-diaphorase fluorescence. AID 504690. inhibition, % at 20 µM;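 active = inhibition reaching at least a set limit at 20 µM in the primary screen, cut at about 59% in these data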
PGE2 EP2 inh – EP2 receptor (human) inhibition | P43116 | C6 glioma cells expressing human EP2, cAMP TR-FRET; cells stimulated with saturating PGE2 | inhibition, % at 25 µM | 260,000 compounds, 0.52% hits;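 active = percent inhibition above 40 after rounding to a whole number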;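 note: rat C6 glioma host cells with rolipram phosphodiesterase inhibitor present; the protocol text gives 20 µM as final concentration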
EP2 mod – EP2 receptor (human) modulation; P43116; EP2-expressing cells, cAMP HTRF FRET, PGE2 co-stimulation; induction, % at 25 µM; 260,000 compounds, 0.83% hits; AID 940;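 active = compounds whose cAMP rise, as percent of the full-agonist control response, exceeds 60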;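 note: rat C6 glioma line stably carrying human EP2 under a CMV promoter; the protocol text gives 20 µM as final concentration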
HKDC1 inh – inhibitors of human hexokinase HKDC1; Q2TB90; recombinant HKDC1, G6PDH/diaphorase resazurin coupled fluorescence; inhibition, % at 20 µM; 340,000 compounds, 0.16% hits; AID 493160;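 active = inhibition above about 35% when tested at 20 µM, limit read from the data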
Target sequence (Q2TB90 whole entry, looked up): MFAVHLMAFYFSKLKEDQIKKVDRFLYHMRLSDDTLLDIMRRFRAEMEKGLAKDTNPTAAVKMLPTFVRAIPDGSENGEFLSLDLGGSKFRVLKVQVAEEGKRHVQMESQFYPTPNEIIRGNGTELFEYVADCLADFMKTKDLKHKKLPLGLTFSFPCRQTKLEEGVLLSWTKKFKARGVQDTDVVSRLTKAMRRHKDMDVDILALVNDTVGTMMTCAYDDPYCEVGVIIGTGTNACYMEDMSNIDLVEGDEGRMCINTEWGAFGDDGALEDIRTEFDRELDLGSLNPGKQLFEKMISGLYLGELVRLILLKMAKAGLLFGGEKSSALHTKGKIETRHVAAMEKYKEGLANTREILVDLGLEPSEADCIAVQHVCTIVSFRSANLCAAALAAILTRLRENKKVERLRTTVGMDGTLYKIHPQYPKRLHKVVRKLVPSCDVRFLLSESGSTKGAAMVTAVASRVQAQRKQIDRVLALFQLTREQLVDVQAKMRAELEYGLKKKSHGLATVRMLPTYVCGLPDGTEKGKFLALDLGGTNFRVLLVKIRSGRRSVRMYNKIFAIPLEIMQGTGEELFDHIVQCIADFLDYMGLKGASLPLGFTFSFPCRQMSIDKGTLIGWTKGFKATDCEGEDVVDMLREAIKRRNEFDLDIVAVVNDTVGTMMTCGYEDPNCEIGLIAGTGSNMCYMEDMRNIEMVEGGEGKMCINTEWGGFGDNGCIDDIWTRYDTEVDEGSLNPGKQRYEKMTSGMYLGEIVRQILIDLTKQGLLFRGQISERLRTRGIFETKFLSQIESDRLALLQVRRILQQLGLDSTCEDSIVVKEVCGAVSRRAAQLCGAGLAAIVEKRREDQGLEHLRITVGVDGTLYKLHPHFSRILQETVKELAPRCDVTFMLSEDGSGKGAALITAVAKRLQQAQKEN
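Incubation: 90 min at room temperature in dark / Material: recombinant HKDC1 (HK5) hexokinase enzyme, produced in-house / Quantity: enzyme 5 µg/mL final / Compound: one dose of 20 µM, 1% DMSO / Reagent: glucose and ATP substrates / Buffer or medium: Tris pH 8.0 buffer with MgCl2, Tween-20, BSA, BME / Technique: resorufin fluorescence at 613 nm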
Tb hexokinase – T. brucei hexokinase 1 inhibition; AID 1430; 220,000 compounds, 0.11% hits; inhibition, % at 10 µM; recombinant TbHK1, G6PDH-coupled NADH A340;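 active = inhibition of 50% or more in the single-dose primary screen; inactive = inhibition below 50%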
Each line names hits and unclear results; the compound was inactive in the other large screens; ! = not confirmed by another sample. Compounds with a hit are over-represented: about 2.5% of the library has one in this group of screens.

COc1ccc(CCNC(=S)NC(=O)c2ccco2)cc1OC	none (no result: PHOSPHO1 inh, PfGluPho inh, HKDC1 inh, Tb hexokinase)
C#CCOCCOCCOCCNc1nc(N2CCN(C(=O)CCCCCCCCCCNC(=O)[C@H](CCCCN)n3cc(CCO)nn3)CC2)nc(N2CCN(C(=O)CCCCCCCCCCNC(=O)[C@H](CCCN=C(N)N)n3cc(C[C@@H](C)CC)nn3)CC2)n1	PfGluPho inh 62 (no result: PHOSPHO1 inh, PGE2 EP2 inh, EP2 mod, Tb hexokinase)
CC(=O)N1CCc2cc(S(=O)(=O)NCC(=O)NCc3ccccc3Cl)ccc21	PHOSPHO1 inh 65 (no result: PGE2 EP2 inh, EP2 mod, Tb hexokinase)
COc1cc(/C=C2\SC(=S)N(CCC(=O)Nc3cccc(F)c3)C2=O)cc(OC)c1OC	none (no result: PHOSPHO1 inh, PfGluPho inh, HKDC1 inh, Tb hexokinase)
COc1ccc(-n2c(C)cc(C(=O)CSc3nn4c(=O)c(C(C)(C)C)nnc4s3)c2C)cc1	PHOSPHO1 inh 94
COc1ccc(CNC(=O)Cn2nc(C)n3c(cc4sc(C)cc43)c2=O)cc1	none (no result: PHOSPHO1 inh, PfGluPho inh, PGE2 EP2 inh, HKDC1 inh, Tb hexokinase)
Nc1nc(N)nc(-c2ccccc2-c2nc(N)nc(N)n2)n1	none
COc1ccc(OC)c(NC2OC(=O)c3ccccc32)c1 (stereo not drawn)	none (no result: PHOSPHO1 inh, PfGluPho inh, HKDC1 inh, Tb hexokinase)
COC(=O)c1cc(C#N)c(SCc2ccccc2)nc1C	none
Oc1ccc(-c2csc(-c3ccccc3)n2)c(O)c1	PGE2 EP2 inh 48 (no result: PHOSPHO1 inh, PfGluPho inh, HKDC1 inh, Tb hexokinase)
COc1cc(/C=N/N2CCN(C3c4ccccc4-c4ccccc43)CC2)cc(OC)c1OC	none
O=C1CC(c2ccccc2)=Nc2ccccc2N1	none
CC1CCCCN1C(=O)c1ccc(C(=O)c2ccccc2)cc1 (stereo not drawn)	none (no result: PHOSPHO1 inh, PGE2 EP2 inh, EP2 mod, Tb hexokinase)
CN(C)S(=O)(=O)c1ccc(-c2csc(N/N=C/c3ccco3)n2)cc1	PGE2 EP2 inh 47
Cc1ccnc(NC(=O)CCc2c(C)nc3ncnn3c2C)c1	PHOSPHO1 inh 64
CN1c2ccsc2C(O)=C(C(=S)Nc2ccccc2)S1(=O)=O	PHOSPHO1 inh 94
Cc1ccc(C(=O)Cn2c(-c3ccccc3)noc2=O)cc1	PHOSPHO1 inh 62
COCCn1c(C)cc(C(=O)CSc2nc(C)c(C)c(C)n2)c1C	none
O=C(c1cccnc1)N1CCN(C2CCCC2)CC1	none (no result: PHOSPHO1 inh, PfGluPho inh, HKDC1 inh, Tb hexokinase)
CC(NC(=O)c1cc(-c2ccccn2)n[nH]1)c1ccc2c(c1)CCC2 (stereo not drawn)	none (no result: PHOSPHO1 inh, PfGluPho inh, HKDC1 inh, Tb hexokinase)
Cc1ccc(-n2c(Cn3nc(C(F)(F)F)cc3C)n[nH]c2=S)cc1	PHOSPHO1 inh 81
CC(C)c1cc(C(=O)NCCc2nc(-c3cccnc3)n[nH]2)n[nH]1	none (no result: PHOSPHO1 inh, PfGluPho inh, PGE2 EP2 inh, HKDC1 inh, Tb hexokinase)
CCCCNc1nc(NC)nc(Cl)c1SC	EP2 mod 63
Cc1ccc(C2CC(c3ccccc3)=NN2C(=S)Nc2ccccc2)o1 (stereo not drawn)	PHOSPHO1 inh 88
CC(=O)c1sc2nc3cc(C)ccc3cc2c1N	none (no result: PHOSPHO1 inh, PfGluPho inh, HKDC1 inh, Tb hexokinase)
C/C(=N\NC(=O)CSc1nc2nc(C)cc(C)n2n1)c1ccccc1	PGE2 EP2 inh 128
CCOc1ccc(/C=N/N2C(C)CCCC2C)cc1OC (stereo not drawn)	none (no result: PGE2 EP2 inh, EP2 mod, Tb hexokinase)
COc1ccc(NS(=O)(=O)c2cc(N)ccc2N2CCCCC2)cc1	none (no result: PHOSPHO1 inh, PGE2 EP2 inh, EP2 mod, Tb hexokinase)
[Cu].c1ccc2c(c1)-c1nc-2nc2[n-]c(nc3nc(nc4[n-]c(n1)c1ccccc41)-c1ccccc1-3)c1ccccc21	PGE2 EP2 inh 54 (no result: PHOSPHO1 inh, PfGluPho inh, HKDC1 inh, Tb hexokinase)
COc1ccc(NC(=O)CSc2nc3sc(C)c(C)c3c(=O)n2-c2ccccc2)cc1	none (no result: PHOSPHO1 inh, PfGluPho inh, HKDC1 inh, Tb hexokinase)
Cc1cccc2cc(CN(C(=O)c3ccco3)C3CCCCC3)c(=O)[nH]c12	none (no result: PHOSPHO1 inh, PfGluPho inh, HKDC1 inh, Tb hexokinase)
CC[n+]1c(/C=C/Nc2ccccc2)sc2ccccc21	PHOSPHO1 inh 98
Cc1ccccc1NC(=S)C1=C(O)c2sccc2N(C)S1(=O)=O	PHOSPHO1 inh 92
COCCNC(=O)C1CCN(S(=O)(=O)c2ccc(Cl)cc2)CC1	none (no result: PHOSPHO1 inh, PfGluPho inh, HKDC1 inh, Tb hexokinase)
CCOc1ccc2[nH]c(=O)c(CN(CCc3ccccc3)Cc3nnnn3C3CCCCC3)cc2c1	EP2 mod 62 (no result: PHOSPHO1 inh, PfGluPho inh, HKDC1 inh, Tb hexokinase)
CCCn1cnc2cc(NC(=O)c3ccco3)ccc21	PHOSPHO1 inh 63 (no result: PGE2 EP2 inh, EP2 mod, Tb hexokinase)
CCN1/C(=C/C=C/C=C/c2sc3ccccc3[n+]2CC)Sc2ccccc21	PGE2 EP2 inh 50 (no result: PfGluPho inh, HKDC1 inh)
Cc1cc(C)n(-c2ccc(C(=O)N(C)c3nc4c(s3)CCc3occc3-4)cc2)n1	none (no result: PHOSPHO1 inh, PfGluPho inh, PGE2 EP2 inh, HKDC1 inh, Tb hexokinase)
C/C=C/C(=O)N1c2ccccc2C(C)=CC1(C)C	EP2 mod 61!
COc1ccc(-c2ccc(=O)n(CC3CCN(C(=O)c4ccccc4F)CC3)n2)cc1	none (no result: PHOSPHO1 inh, PfGluPho inh, PGE2 EP2 inh, HKDC1 inh, Tb hexokinase)
CCOc1ccc2[nH]c(=O)c(CN(Cc3ccc(F)cc3)Cc3nnnn3C3CCCC3)cc2c1	EP2 mod 61 (no result: PHOSPHO1 inh, PfGluPho inh, HKDC1 inh, Tb hexokinase)
C/C(CCc1oc2ccc(Br)cc2c1-c1ccc(C)o1)=N/O	EP2 mod 63
O=C(Nc1ccc2nn(-c3ccccc3)nc2c1)c1cccnc1	PGE2 EP2 inh 40
C=CCN1C(=O)/C(=C\C=C2/Sc3ccccc3N2CCCS(=O)(=O)O)SC1=S	none (no result: PHOSPHO1 inh, PfGluPho inh, HKDC1 inh, Tb hexokinase)
Oc1ccc(CNc2ccccc2F)c2cccnc12	PHOSPHO1 inh 97
CCC(C)NC(=O)C1CCCN(S(=O)(=O)c2ccc(C)c(Cl)c2)C1 (stereo not drawn)	none (no result: PHOSPHO1 inh, PfGluPho inh, HKDC1 inh, Tb hexokinase)
Cc1ccc(C(=O)n2c3ccccc3c3ccccc32)cc1	EP2 mod 64
O=C(/C=C/Sc1ccccc1)c1ccc(Cl)cc1	none
Cc1c(Cl)cccc1NC(=O)C[C@H]1Sc2ccccc2NC1=O	PGE2 EP2 inh 60 (no result: PHOSPHO1 inh, PfGluPho inh, HKDC1 inh, Tb hexokinase)
CC1CC(C)CN(C(=O)/C(=C\c2ccccc2)c2ccccc2)C1 (stereo not drawn)	EP2 mod 63
CCC(c1nnnn1C1CCCC1)N(Cc1cc2cc(C)c(C)cc2[nH]c1=O)C1CCCCC1 (stereo not drawn)	none (no result: PHOSPHO1 inh, PfGluPho inh, HKDC1 inh, Tb hexokinase)
CCc1nn(CC(=O)Nc2ccncc2)c(=O)c2cc3occc3n12	none (no result: PHOSPHO1 inh, PfGluPho inh, HKDC1 inh, Tb hexokinase)
Cc1ccc(NC(=O)CCc2c(C)nc3ncnn3c2C)nc1	none
COc1cc(NC(=O)CSc2nc(C(C)C)nc3ccccc23)cc(OC)c1	none (no result: PHOSPHO1 inh, PfGluPho inh, HKDC1 inh, Tb hexokinase)
O=C(/C=C/c1cc2c(cc1Br)OCO2)c1ccc(Br)cc1	none (no result: PHOSPHO1 inh, PfGluPho inh, HKDC1 inh, Tb hexokinase)
CC(=O)NCc1nnc2c3ccccc3c(-c3ccccc3)nn12	PHOSPHO1 inh 61

High-throughput results from PubChem.
